Tests used:
Format in all cases: ADME, organism-based
Pancreas = assay: Drug uptake in ddY mouse pancreas at 11.1 kBq, iv after 180 min by gamma counting; details: in vivo, 3 h
Procedure, shortened: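 Male ddY mice (6 weeks, 30–35 g) were given about 11.1 kBq of [125I]tracer in 0.1 mL i.v. via the tail vein. At each time point the animals were killed and organs dissected, weighed and gamma-counted. Uptake is expressed as % injected dose per gram of tissue, mean ± SD, n = 5–6.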

Brain = assay: Drug uptake in ddY mouse brain at 11.1 kBq, iv after 0.5 min by gamma counting; details: in vivo
Procedure, shortened: (§1)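 Male ddY mice (6 weeks, 30–35 g) received about 11.1 kBq [125I]tracer in 0.1 mL i.v. via tail vein. Killed at set times, organs dissected and weighed, radioactivity gamma counted. Reported as % injected dose/g tissue, mean ± SD, n = 5–6.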

Heart = assay: Drug uptake in ddY mouse heart at 11.1 kBq, iv after 60 min by gamma counting; details: in vivo, 1 h; procedure, shortened: as §1

CN1CCCC[C@H]1[C@@H](NC(=O)c1cccc(C(F)(F)F)c1[125I])c1ccccc1
Drug uptake (Pancreas): 4.84 % ID/g | Drug uptake (Brain): 0.51 % ID/g | Drug uptake (Heart): 2.79 % ID/g

Source: ChEMBL document CHEMBL1938298, “Synthesis and characterization of [¹²⁵I]2-iodo N-[(S)-{(S)-1-methylpiperidin-2-yl}(phenyl)methyl]3-trifluoromethyl-benzamide as novel imaging probe for glycine transporter 1” (Bioorg Med Chem, 2011)
